Values after ≈ are worked out from the molar mass of the structure shown. Active and inactive are the calls of the source. The calls are words filed in the database; no cut-off is given here.
Legend:
[1] = system: Candida albicans; assay: Antifungal activity against Candida albicans C 130-2000 after 48 hrs by CLSI M27-A2 method; format: functional
In short: (§1)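 Broth microdilution per CLSI M27-A2 in RPMI-1640, with twofold dilutions giving final 250–0.98 µg/mL. The inoculum was modified to 1–5 × 10⁴ CFU/mL instead of 1–5 × 10³, with ketoconazole and amphotericin B as positive controls. MIC was the lowest concentration giving total growth inhibition, read visually. Strains were grown on Sabouraud-chloramphenicol agar for 24 h at 37 °C.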

[2] = system: Candida albicans; assay: Antifungal activity against Candida albicans ATCC 10231 pre-incubated for 5 days analysed after 24 hrs by CLSI M27-A2 method; format: functional
In short: (§2)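 Twofold maleimide dilutions (1000–0.98 µg/mL) in complete M27-A2 medium without inoculum were held at 37 °C, with one plate row filled on each of 7 consecutive days to give 0–7 days of pre-incubation. All wells were then inoculated with C. albicans ATCC 10231 at 1–5 × 10⁴ CFU/mL and incubated for 24 h at 37 °C. MIC was read per row, in duplicate.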

[3] = system: Candida albicans; assay: Antifungal activity against Candida albicans ATCC 10231 after 24 hrs by CLSI M27-A2 method; format: functional; settings: ATCC 10231, 24 h; in short: as §1
[4] = system: Torulaspora delbrueckii; assay: Antifungal activity against Candida coliculosa C 122-2000 after 48 hrs by CLSI M27-A2 method; format: functional; in short: as §1
[5] = system: Candida albicans; assay: Antifungal activity against Candida albicans ATCC 10231 within 90 mins by time-to-kill study; format: functional, organism-based
In short: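 C. albicans ATCC 10231 (2–2.5 × 10⁴ CFU/mL) in 5 mL RPMI-1640 was exposed to 1× MFC of compound at 37 °C with agitation. 10 µL samples taken at 0, 30, 60, 90 and 120 min, and at 4, 8, 12 and 24 h, were plated on drug-free SDA and colonies counted after 24–48 h at 37 °C. Run in duplicate.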

[6] = system: Candida albicans; assay: Antifungal activity against Candida albicans C 128-2000 after 48 hrs by CLSI M27-A2 method; format: functional; in short: as §1
[7] = system: Candida albicans; assay: Antifungal activity against Candida albicans C 126-2000 after 48 hrs by CLSI M27-A2 method; format: functional; in short: as §1
[8] = system: Candida tropicalis; assay: Antifungal activity against Candida tropicalis C 137-1997 after 48 hrs by CLSI M27-A2 method; format: functional; in short: as §1
[9] = system: Candida albicans; assay: Antifungal activity against Candida albicans ATCC 10231 preincubated for 7 days analysed after 24 hrs by CLSI M27-A2 method; format: functional; in short: as §2
[10] = system: Pichia kudriavzevii; assay: Antifungal activity against Candida krusei C 117-2000 after 48 hrs by CLSI M27-A2 method; format: functional; in short: as §1
[11] = system: Candida albicans; assay: Antifungal activity against Candida albicans ATCC 10231 after 48 hrs by CLSI M27-A2 method; format: functional; settings: ATCC 10231, 48 h; in short: as §1
[12] = system: Nakaseomyces glabratus; assay: Antifungal activity against Candida glabrata C 115-2000 after 48 hrs by CLSI M27-A2 method; format: functional; in short: as §1
[13] = system: Kluyveromyces marxianus; assay: Antifungal activity against Candida kefyr C 123-2000 after 48 hrs by CLSI M27-A2 method; format: functional; in short: as §1
[14] = system: Candida albicans; assay: Antifungal activity against Candida albicans ATCC 10231 pre-incubated for 3 days analysed after 24 hrs by CLSI M27-A2 method; format: functional; in short: as §2
[15] = system: Candida parapsilosis; assay: Antifungal activity against Candida parapsilosis C 124-2000 after 48 hrs by CLSI M27-A2 method; format: functional; settings: Lodderomyces parapsilosis; in short: as §1
[16] = system: Candida albicans; assay: Antifungal activity against Candida albicans ATCC 10231 pre-incubated for 6 days analysed after 24 hrs by CLSI M27-A2 method; format: functional; in short: as §2
[17] = system: Candida albicans; assay: Antifungal activity against Candida albicans ATCC 10231 pre-incubated for 4 days analysed after 24 hrs by CLSI M27-A2 method; format: functional; in short: as §2
[18] = system: Clavispora lusitaniae; assay: Antifungal activity against Candida lusitaniae C 131-2000 after 48 hrs by CLSI M27-A2 method; format: functional; in short: as §1
[19] = system: Candida albicans; assay: Antifungal activity against Candida albicans ATCC 10231 pre-incubated for 2 days analysed after 24 hrs by CLSI M27-A2 method; format: functional; in short: as §2
[20] = system: Candida albicans; assay: Antifungal activity against Candida albicans C 129-2000 after 48 hrs by CLSI M27-A2 method; format: functional; in short: as §1
[21] = system: Candida albicans; assay: Antifungal activity against Candida albicans C 127-2000 after 48 hrs by CLSI M27-A2 method; format: functional; in short: as §1
[22] = system: Candida albicans; assay: Antifungal activity against Candida albicans ATCC 10231 pre-incubated for 1 day analysed after 24 hrs by CLSI M27-A2 method; format: functional; in short: as §2
[23] = system: Candida albicans; assay: Antifungal activity against Candida albicans C 125-2000 after 48 hrs by CLSI M27-A2 method; format: functional; in short: as §1

| MIC [1] | MIC [2] | MIC [3] | MIC [4] | MIC [6] | MIC [7] | MIC [8] | MIC [10] | MIC [11] | MIC [12] | MIC [13] | MIC [15] | MIC [18] | MIC [20] | MIC [21] | MIC [23] | Structure (SMILES) | MFC [1] | MFC [4] | Activity [5] | MFC [6] | other results |
| --- | --- | --- | --- | --- | --- | --- | --- | --- | --- | --- | --- | --- | --- | --- | --- | --- | --- | --- | --- | --- | --- |
| 0.97 µg/mL (≈ 4.51 µM) | 62.5 µg/mL (≈ 290 µM) | 3.9 µg/mL (≈ 18.1 µM) | 3.9 µg/mL (≈ 18.1 µM) | 3.9 µg/mL (≈ 18.1 µM) | 0.97 µg/mL (≈ 4.51 µM) | 15.8 µg/mL (≈ 73.2 µM) | 3.9 µg/mL (≈ 18.1 µM) | 3.9 µg/mL (≈ 18.1 µM) | 1.95 µg/mL (≈ 9.06 µM) | 15.8 µg/mL (≈ 73.2 µM) | 3.9 µg/mL (≈ 18.1 µM) | 1.95 µg/mL (≈ 9.06 µM) | 1.95 µg/mL (≈ 9.06 µM) | 1.95 µg/mL (≈ 9.06 µM) | 0.97 µg/mL (≈ 4.51 µM) | O=C1C=CC(=O)N1CCCc1ccccc1 | 1.95 µg/mL (≈ 9.06 µM) | 32.2 µg/mL (≈ 150 µM) | Active | 7.81 µg/mL (≈ 36.3 µM) | MFC [7]: 1.95 µg/mL (≈ 9.06 µM); MFC [8]: 32.2 µg/mL (≈ 150 µM); MIC [9]: 1000 µg/mL (≈ 4650 µM); MFC [10]: 7.8 µg/mL (≈ 36.2 µM); MFC [11]: 7.8 µg/mL (≈ 36.2 µM); MFC [12]: 3.9 µg/mL (≈ 18.1 µM); MFC [13]: 7.81 µg/mL (≈ 36.3 µM); MIC [14]: 15.8 µg/mL (≈ 73.2 µM); MFC [15]: 3.9 µg/mL (≈ 18.1 µM); MIC [16]: 125 µg/mL (≈ 581 µM); MIC [17]: 15.8 µg/mL (≈ 73.2 µM); MFC [18]: 7.8 µg/mL (≈ 36.2 µM); MIC [19]: 3.9 µg/mL (≈ 18.1 µM); MFC [20]: 3.9 µg/mL (≈ 18.1 µM); MFC [21]: 3.9 µg/mL (≈ 18.1 µM); MIC [22]: 3.9 µg/mL (≈ 18.1 µM); MFC [23]: 1.95 µg/mL (≈ 9.06 µM) |
| > 250 µg/mL | – | – | > 250 µg/mL | > 250 µg/mL | > 250 µg/mL | > 250 µg/mL | > 250 µg/mL | > 250 µg/mL | > 250 µg/mL | > 250 µg/mL | > 250 µg/mL | > 250 µg/mL | > 250 µg/mL | > 250 µg/mL | > 250 µg/mL | O=C(O)/C=C\C(=O)NCCCc1ccccc1 | – | – | – | – | – |
| 0.48 µg/mL (≈ 2.77 µM) | 62.5 µg/mL (≈ 361 µM) | 3.9 µg/mL (≈ 22.5 µM) | 1.95 µg/mL (≈ 11.3 µM) | 0.97 µg/mL (≈ 5.6 µM) | 0.97 µg/mL (≈ 5.6 µM) | 7.81 µg/mL (≈ 45.1 µM) | 1.95 µg/mL (≈ 11.3 µM) | 3.9 µg/mL (≈ 22.5 µM) | 1.95 µg/mL (≈ 11.3 µM) | 1.95 µg/mL (≈ 11.3 µM) | 1.95 µg/mL (≈ 11.3 µM) | 3.9 µg/mL (≈ 22.5 µM) | 0.48 µg/mL (≈ 2.77 µM) | 0.97 µg/mL (≈ 5.6 µM) | 0.48 µg/mL (≈ 2.77 µM) | O=C1C=CC(=O)N1c1ccccc1 | 1.95 µg/mL (≈ 11.3 µM) | 3.9 µg/mL (≈ 22.5 µM) | Active | 3.9 µg/mL (≈ 22.5 µM) | MFC [7]: 3.9 µg/mL (≈ 22.5 µM); MFC [8]: 15.8 µg/mL (≈ 91 µM); MIC [9]: 500 µg/mL (≈ 2890 µM); MFC [10]: 1.95 µg/mL (≈ 11.3 µM); MFC [11]: 7.8 µg/mL (≈ 45 µM); MFC [12]: 3.9 µg/mL (≈ 22.5 µM); MFC [13]: 3.9 µg/mL (≈ 22.5 µM); MIC [14]: 7.8 µg/mL (≈ 45 µM); MFC [15]: 3.9 µg/mL (≈ 22.5 µM); MIC [16]: 125 µg/mL (≈ 722 µM); MIC [17]: 15.8 µg/mL (≈ 91 µM); MFC [18]: 7.8 µg/mL (≈ 45 µM); MIC [19]: 3.9 µg/mL (≈ 22.5 µM); MFC [20]: 1.95 µg/mL (≈ 11.3 µM); MFC [21]: 1.95 µg/mL (≈ 11.3 µM); MIC [22]: 3.9 µg/mL (≈ 22.5 µM); MFC [23]: 1.95 µg/mL (≈ 11.3 µM) |

Reference: ChEMBL document CHEMBL1143889, “N-Phenyl and N-phenylalkyl-maleimides acting against Candida spp.: time-to-kill, stability, interaction with maleamic acids” (2008)
